A selection: hits, their analogues and other compounds. The true share with any hit is near 5.9%.
Pf Dd2 growth: inhibitors of Plasmodium falciparum Dd2 growth; hit rate 2.3% among 94,000; P. falciparum Dd2 growth, SYBR Green, 72 h; stronger effect = lower value; activity change, % at 10 µM; in the data active = activity change below about -80%; inconclusive = no clear call, values can overlap the other calls
T cruzi growth-1: T. cruzi proliferation inhibition | T. cruzi beta-gal in NIH3T3, GalScreen luminescence, 90 h | inhibition, % at 8.34 µM | hit rate 5.9% among 77,000 | AID 624255;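 active = mean inhibition above about 93%, with at least 55% of replicates each passing it, limit read from the data, passing the limit was not always enough; inconclusive = only one of those two conditions holds; inactive = neither condition holds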
IDH1 mut inh: inhibitors of human IDH1 R132H. O75874. IDH1 R132H reductase, diaphorase/resazurin fluorescence, 60 min. inhibition, % at 10 µM. hit rate 0.18% among 70,000; in the data active = inhibition above about 34%; inconclusive = no clear call, values can overlap the other calls; inactive = below about 11%;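 also: 0% = DMSO and 100% = no enzyme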
Target sequence (O75874 whole entry R132H): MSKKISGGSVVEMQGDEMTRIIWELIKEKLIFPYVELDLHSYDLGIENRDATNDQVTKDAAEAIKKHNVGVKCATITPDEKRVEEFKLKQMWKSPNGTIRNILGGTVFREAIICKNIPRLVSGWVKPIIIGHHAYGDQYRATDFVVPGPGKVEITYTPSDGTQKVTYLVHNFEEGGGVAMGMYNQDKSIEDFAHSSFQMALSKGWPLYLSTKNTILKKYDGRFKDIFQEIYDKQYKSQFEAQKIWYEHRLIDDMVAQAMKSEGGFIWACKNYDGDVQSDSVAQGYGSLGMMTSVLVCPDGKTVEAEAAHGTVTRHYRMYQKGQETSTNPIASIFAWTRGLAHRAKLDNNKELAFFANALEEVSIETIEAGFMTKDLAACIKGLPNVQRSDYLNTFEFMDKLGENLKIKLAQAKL
KDM4C inh: KDM4C (human) demethylase inhibition | GST-KDM4C 2-372, H3K9me3 peptide, LANCE TR-FRET | inhibition, % at 12.5 µM | hit rate 0.15% among 96,000 | AID 720574;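 active = mean replicate inhibition above about 25%, with at least 55% of replicates also reaching it, limit read from the data, passing the limit was not always enough; inconclusive = only one of those two conditions met; inactive = neither condition met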
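System – N-terminal GST-fused human GASC-1 (KDM4C) fragment, residues 2-372 · Input – enzyme final amount 10 nM · Technique – LANCE TR-FRET, Eu antibody, ULight-streptavidin, EDTA, ex 340 nm, em 618/671 nm · Medium – HEPES buffer, pH 7.5, plus ascorbate · Incubation – enzyme reaction 30 min, then detection 60 min, both room temperature · Reagent – H3K9me3 peptide with Fe(II)/2OG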
T cruzi growth-2: blocks T. cruzi growth in NIH3T3 host cells; shares compounds with T cruzi growth-1; T. cruzi beta-gal in NIH3T3, GalScreen luminescence, 90 h; inhibition, % at 8.35 µM; hit rate 72% among 5,600; AID 651739;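 active = mean replicate inhibition above about 95% and at least 55% of replicates individually reaching it, limit read from the data; inconclusive = only one of the two criteria is met; inactive = neither criterion is met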
T cruzi growth-3: inhibitors of T. cruzi proliferation; shares compounds with T cruzi growth-1; hit rate 21% among 5,600; AID 651740; T. cruzi beta-gal in NIH3T3, GalScreen luminescence, 90 h; inhibition, % at 2.09 µM;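 active = mean inhibition above about 95%, with at least 55% of replicates also reaching it, limit read from the data; inconclusive = meets just one of the two conditions; inactive = meets neither condition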;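 also: plate controls were neutral control median for no effect and positive control median for full effect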
NIH3T3 tox: cytotoxicity in mouse NIH/3T3 fibroblasts. shares compounds with T cruzi growth-1. NIH/3T3 viability, CellTiter-Glo ATP luminescence, 90 h. cytotoxicity (signal decrease), % at 8.35 µM. hit rate 14% among 5,600;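 active = mean signal decrease across replicates above about 35% based on untreated-well scatter, with enough replicates individually passing, limit read from the data; inconclusive = no rule stated though some were filed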;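 also: 0% = median of neutral control wells and 100% = median of positive control wells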
3T3 cytotox 2: NIH/3T3 (mouse) viability loss; shares compounds with T cruzi growth-1; NIH/3T3 viability, CellTiter-Glo ATP luminescence, 90 h; inhibition, % at 24.9 µM; hit rate 56% among 5,600;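 active = mean loss of cell viability signal at or above a set limit, and enough replicates individually reaching it; inconclusive = meets only the mean limit or only the replicate share; inactive = meets neither condition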;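 also: 0% = median of neutral control wells and 100% = median of positive control wells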
An asterisk follows results filed as active; ? = inconclusive; . = no result given.

SMILES	Pf Dd2 growth	T cruzi growth-1	IDH1 mut inh	KDM4C inh	T cruzi growth-2	T cruzi growth-3	NIH3T3 tox	3T3 cytotox 2
C[C@H]1CN([C@@H](C)CO)C(=O)c2c(c3ccccc3n2C)-c2ccccc2CO[C@@H]1CN(C)S(=O)(=O)c1ccc(C(F)(F)F)cc1	?	.	.	-1	.	.	.	.
CCc1cnc(N2[C@@H](C#N)[C@@H](c3ccc(C#Cc4ccccc4F)cc3)[C@@H]2CO)s1	-24	100*	.	-1	90	109*	-18	62*
O=C(Nc1ccccc1F)N1CCCCN2[C@@H](CO)[C@H](c3ccc(C#Cc4ccccc4)cc3)[C@@H]2C1	-78	95*	.	-1	?	115*	119*	104*
O=S(=O)(c1ccccc1F)N1CCCCN2[C@H](CO)[C@H](c3ccc(-c4cccnc4)cc3)[C@H]2C1	-3	?	.	0	91	12	8	?
C[C@H]1CCCCO[C@H](CN(C)S(=O)(=O)c2cccs2)[C@@H](C)CN([C@@H](C)CO)C(=O)c2cc(NC(=O)Nc3ccc(F)cc3)ccc2O1	-73	97*	.	-1	104*	39	24	6
C[C@H]1CCCCO[C@@H](CN(C)Cc2ccc(C(F)(F)F)cc2)[C@@H](C)CN([C@@H](C)CO)C(=O)c2cc(NS(=O)(=O)c3cccs3)ccc2O1	-53	112*	0	-1	90	58	18	105*
Cc1ccc(S(=O)(=O)N(C)C[C@H]2OCCCC[C@@H](C)Oc3ccc(NS(=O)(=O)c4cccs4)cc3C(=O)N([C@@H](C)CO)C[C@@H]2C)cc1	-14	?	2	0	107*	53	-3	15
O=C(C[C@H]1C[C@@H]2c3cc(NC(=O)C4CCOCC4)ccc3O[C@@H]2[C@@H](CO)O1)NCc1ccc(Oc2ccccc2)cc1	-69	156*	0	0	33	-11	-12	12
Cc1ccccc1S(=O)(=O)N(C)C[C@@H]1OCc2ccccc2-c2ccccc2C(=O)N([C@@H](C)CO)C[C@H]1C	-52	87	.	0	.	.	.	.
COc1ccc2c3c(n(C)c2c1)[C@@H](CO)NCC31CCN(Cc2ccc(Cl)cc2)CC1	0	.	.	.	.	.	.	.
COc1ccc(NC(=S)NCc2cn(-c3ccccc3)nc2-c2ccccc2)cc1OC	.	.	0	.	.	.	.	.
CC(C)C#Cc1ccc2c(c1)O[C@@H](CN(C)C(=O)c1cccc(F)c1)[C@H](C)CN([C@H](C)CO)S2(=O)=O	-70	103*	0	-3	103*	38	56*	63*
O=C(C[C@@H]1CC[C@@H]2[C@H](COC[C@H](O)CN2Cc2cc(F)ccc2F)O1)N1CCc2ccccc2C1	-60	100*	.	1	83	4	-15	20
CC(C)CC#Cc1ccc2c(c1)O[C@@H](CN(C)C(=O)c1ccncc1)[C@H](C)CN([C@@H](C)CO)S2(=O)=O	0	94	2	19	.	.	.	.
O=C(c1cccc(F)c1)N1CCCCN2[C@@H](CO)[C@H](c3ccc(-c4ccccc4)cc3)[C@@H]2C1	-11	103*	.	-1	105*	53	24	91*
C[C@@H]1CCCCO[C@H](CN(C)S(=O)(=O)c2cccs2)[C@H](C)CN([C@@H](C)CO)C(=O)c2cc(NS(=O)(=O)c3ccc(Cl)cc3)ccc2O1	-58	95*	0	0	102*	82	-3	14
Cc1ccc(-c2ccc([C@@H]3[C@@H](CO)N4CCCCN(C(=O)Nc5ccccc5)C[C@@H]34)cc2)cc1	-14	110*	.	-1	106*	72	26	104*
CCCNC(=O)N(C)C[C@@H]1Oc2cc(C#Cc3cccc(F)c3)ccc2S(=O)(=O)N([C@H](C)CO)C[C@@H]1C	-37	116*	0	0	111*	61	15	47*
CCN1[C@H](C(=O)NCc2ccc(F)cc2)[C@@H](CO)[C@@H]2Cn3c(ccc(-c4ccccc4OC)c3=O)[C@@H]21	.	104*	.	1	69	18	17	3
O=C(C[C@@H]1C[C@@H]2c3cc(NS(=O)(=O)c4ccc(F)cc4)ccc3O[C@@H]2[C@@H](CO)O1)NCc1ccc(-c2ccccc2)cc1	-27	102*	2	.	88	92	39*	45*
Cc1ccc(S(=O)(=O)N2CC[C@@H]3[C@H]2c2cc(-c4cccc(C#N)c4)ccc2N(C)[C@H]3CO)cc1	9	?	.	2	104*	100*	44*	42*
COc1ccccc1C#Cc1ccc([C@H]2[C@H](C#N)N(C(=O)C3CCCC3)[C@H]2CO)cc1	-65	.	.	1	.	.	.	.
COCCNC(=O)Nc1ccc2nc(-c3ccccn3)c(-c3ccccn3)nc2c1	.	.	-1	.	.	.	.	.
CC12CCCCC1C1(C=CC(=O)C=C1)C(c1ccccc1)=N2 (stereo unspecified)	.	.	0	.	.	.	.	.
O=C(Nc1ccc(F)cc1)N1CCCCN2[C@H](C1)[C@H](c1ccc(-c3cccc(F)c3)cc1)[C@@H]2CO	-2	116*	.	-1	109*	77	10	79*
SMILES	Pf Dd2 growth	T cruzi growth-1	IDH1 mut inh	KDM4C inh	T cruzi growth-2	T cruzi growth-3	NIH3T3 tox	3T3 cytotox 2
CCOC(=O)c1c(NC(=O)c2nc3nc(C)cc(C(F)F)n3n2)sc(C)c1C	.	.	0	.	.	.	.	.
CN(C)c1ccc(/C=N/NC(=O)CCCCC(=O)NO)cc1	.	.	0	.	.	.	.	.
O=C(CCCCCCC(=O)Nc1ccccc1O)N/N=C/c1ccc(Br)o1	.	.	0	.	.	.	.	.
N#Cc1cccc(-c2ccc([C@@H]3[C@@H](CO)N4CCCCN(C(=O)Nc5cccc(F)c5)C[C@H]34)cc2)c1	-26	115*	.	2	105*	65	27	104*
C[C@@H]1CCCCO[C@@H](CN(C)Cc2ccc3c(c2)OCO3)[C@H](C)CN([C@@H](C)CO)C(=O)c2cc(NC(=O)Nc3cccc4ccccc34)ccc2O1	-72	?	.	-4	104*	?	13	47*
COc1ccc(S(=O)(=O)Nc2ccc3c(c2)C(=O)N([C@@H](C)CO)C[C@H](C)[C@@H](CN(C)S(=O)(=O)c2cccs2)OCCCC[C@@H](C)O3)cc1	-74	109*	0	0	103*	60	-7	6
Cc1ccc(NC(=O)CSc2nc3sc4c(c3c(=O)n2-c2ccccc2)CCCC4)c(C)c1	.	.	0	.	.	.	.	.

Assay outcomes as filed in PubChem.
